Source: ChEMBL document CHEMBL1131250 (J Med Chem, 1998)

What was measured:
[1] = biological target: T1, 5-hydroxytryptamine receptor 1A (Homo sapiens, UniProt P08908); test: The compound was tested for CNS binding affinity towards 5-hydroxytryptamine 1A receptor from cloned Human membranes.
T1 sequence (P08908 whole entry): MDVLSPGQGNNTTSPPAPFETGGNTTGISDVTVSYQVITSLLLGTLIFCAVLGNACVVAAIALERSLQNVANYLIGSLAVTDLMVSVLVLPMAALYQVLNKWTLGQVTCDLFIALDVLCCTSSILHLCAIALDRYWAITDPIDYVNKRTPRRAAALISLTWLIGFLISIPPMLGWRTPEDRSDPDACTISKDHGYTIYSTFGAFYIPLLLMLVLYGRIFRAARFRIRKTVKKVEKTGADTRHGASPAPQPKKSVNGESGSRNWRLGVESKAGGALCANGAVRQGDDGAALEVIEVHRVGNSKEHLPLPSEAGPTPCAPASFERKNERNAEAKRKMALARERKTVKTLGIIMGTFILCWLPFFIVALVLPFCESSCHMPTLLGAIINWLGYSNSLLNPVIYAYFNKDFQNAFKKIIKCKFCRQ
In short: (§1)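 Radioligand binding on membranes from cloned human receptors (5-HT1A, 5-HT2A, D2, D4). Ki values reported.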

[2] = biological target: 5-hydroxytryptamine receptor 1B (Gorilla gorilla, UniProt Q9N2B7); test: The compound was tested for CNS binding affinity towards 5-hydroxytryptamine 1B receptor from cloned gorilla membranes expressed in cultured HEK 293 cells; assay type: cell-based, HEK293
Sequence of 5-hydroxytryptamine receptor 1B (Q9N2B7 whole entry): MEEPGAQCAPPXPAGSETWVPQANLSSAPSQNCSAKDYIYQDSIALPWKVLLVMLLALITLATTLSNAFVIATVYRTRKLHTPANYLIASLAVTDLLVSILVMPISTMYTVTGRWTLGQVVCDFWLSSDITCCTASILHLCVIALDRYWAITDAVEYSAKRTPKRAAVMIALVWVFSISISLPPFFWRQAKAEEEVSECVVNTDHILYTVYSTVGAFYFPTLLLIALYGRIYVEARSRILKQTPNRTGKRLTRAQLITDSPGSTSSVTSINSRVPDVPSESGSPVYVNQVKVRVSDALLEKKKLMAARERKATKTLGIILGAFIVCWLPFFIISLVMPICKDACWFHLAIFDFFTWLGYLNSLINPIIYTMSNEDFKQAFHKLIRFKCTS

D(2) dopamine receptor [3] = biological target: T2, D(2) dopamine receptor (Homo sapiens, UniProt P14416); test: The compound was tested for CNS binding affinity towards Dopamine receptor D2 from cloned Human membranes.; in short: as §1
T2 sequence (P14416 whole entry): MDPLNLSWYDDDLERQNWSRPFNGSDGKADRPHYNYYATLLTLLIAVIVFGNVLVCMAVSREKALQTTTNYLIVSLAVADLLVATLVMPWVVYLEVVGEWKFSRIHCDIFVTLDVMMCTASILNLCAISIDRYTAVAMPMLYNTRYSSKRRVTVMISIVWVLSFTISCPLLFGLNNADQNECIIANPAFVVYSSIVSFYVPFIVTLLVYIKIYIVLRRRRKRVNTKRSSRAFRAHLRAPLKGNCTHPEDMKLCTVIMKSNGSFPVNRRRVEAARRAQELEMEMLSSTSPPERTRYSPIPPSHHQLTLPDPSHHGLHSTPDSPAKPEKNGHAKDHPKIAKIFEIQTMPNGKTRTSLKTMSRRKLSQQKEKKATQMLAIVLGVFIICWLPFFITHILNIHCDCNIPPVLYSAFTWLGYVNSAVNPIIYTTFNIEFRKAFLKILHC

Cavia porcellus [4] = test: The compound (100umol/kg, sc) was tested for hypothermic response for 60 mins and in Guinea pig; assay type: functional
In short: (§2)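 Guinea pigs dosed subcutaneously. Body temperature change read at 30 and 60 min after dosing. Response given as the difference in °C from vehicle-treated controls, as mean ± SEM, n = 4-5 per group. Significance tested against vehicle.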

D(4) dopamine receptor [5] = biological target: T3, D(4) dopamine receptor (Homo sapiens, UniProt P21917); test: The compound was tested for CNS binding affinity towards Dopamine receptor D4 from cloned Human membranes.; in short: as §1
T3 sequence (P21917 whole entry): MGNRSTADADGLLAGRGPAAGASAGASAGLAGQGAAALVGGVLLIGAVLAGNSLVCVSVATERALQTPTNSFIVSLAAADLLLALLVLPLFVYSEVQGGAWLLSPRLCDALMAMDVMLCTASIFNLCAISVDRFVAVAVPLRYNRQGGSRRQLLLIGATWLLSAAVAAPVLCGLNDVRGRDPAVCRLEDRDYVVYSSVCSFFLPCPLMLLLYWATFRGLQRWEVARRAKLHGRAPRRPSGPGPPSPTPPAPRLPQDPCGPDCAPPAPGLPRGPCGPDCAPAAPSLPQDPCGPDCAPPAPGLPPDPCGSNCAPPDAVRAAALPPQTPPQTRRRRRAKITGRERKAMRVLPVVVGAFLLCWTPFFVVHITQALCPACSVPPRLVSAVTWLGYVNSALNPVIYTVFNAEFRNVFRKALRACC

Cavia porcellus [6] = test: The compound (50umol/kg, sc) was tested for hypothermic response for 30 mins in Guinea pig; assay type: functional; in short: as §2
Cavia porcellus [7] = test: The compound (25umol/kg, sc) was tested for hypothermic response for 30 mins in Guinea pig; assay type: functional; in short: as §2
Cavia porcellus [8] = test: The compound (25umol/kg, sc) was tested for hypothermic response for 60 mins and in Guinea pig; assay type: functional; in short: as §2
[9] = biological target: T4, 5-hydroxytryptamine receptor 2A (Homo sapiens, UniProt P28223); test: The compound was tested for CNS binding affinity towards 5-hydroxytryptamine 2A receptor from cloned Human membranes
T4 sequence (P28223 whole entry): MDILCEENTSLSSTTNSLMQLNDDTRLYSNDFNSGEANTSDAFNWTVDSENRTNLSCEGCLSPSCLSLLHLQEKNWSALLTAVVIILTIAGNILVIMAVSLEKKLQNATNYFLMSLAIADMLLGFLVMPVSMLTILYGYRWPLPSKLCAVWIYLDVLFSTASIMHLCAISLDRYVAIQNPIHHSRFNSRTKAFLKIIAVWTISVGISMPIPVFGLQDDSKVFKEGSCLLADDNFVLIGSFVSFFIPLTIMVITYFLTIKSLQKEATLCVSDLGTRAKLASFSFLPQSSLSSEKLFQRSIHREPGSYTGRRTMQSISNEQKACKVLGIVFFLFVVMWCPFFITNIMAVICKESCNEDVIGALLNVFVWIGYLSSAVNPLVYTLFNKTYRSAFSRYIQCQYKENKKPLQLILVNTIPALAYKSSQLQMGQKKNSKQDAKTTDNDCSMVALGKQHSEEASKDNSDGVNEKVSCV

Cavia porcellus [10] = test: The compound (50umol/kg, sc) was tested for hypothermic response for 60 mins and in Guinea pig; assay type: functional; in short: as §2
Cavia porcellus [11] = test: The compound (100umol/kg, sc) was tested for hypothermic response for 30 mins in Guinea pig; assay type: functional; in short: as §2
D(4) dopamine receptor [12] = biological target: T3, D(4) dopamine receptor; test: The compound was tested for CNS binding affinity towards Dopamine receptor D4 from cloned Human membranes; Inactive
Cavia porcellus [13] = test: The compound (25umol/kg, sc) was tested for hypothermic response for 60 mins in Guinea pig; assay type: functional
In short: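 Guinea pigs received compound subcutaneously (doses 25–100 μmol/kg across groups), and body temperature change was read at 30 and 60 min after dosing. The hypothermic response is the difference in °C from vehicle-treated controls, reported as mean ± SEM (n = 4–5), with significance tested against vehicle.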

[14] = biological target: T1, 5-hydroxytryptamine receptor 1A; test: The compound was tested for CNS binding affinity towards 5-hydroxytryptamine 1A receptor from cloned Human membranes; in short: as §1
D(4) dopamine receptor [15] = biological target: T3, D(4) dopamine receptor; test: The compound was tested for CNS binding affinity towards Dopamine receptor D4 from cloned Human membranes; in short: as §1
D(2) dopamine receptor [16] = biological target: T2, D(2) dopamine receptor; test: The compound was tested for CNS binding affinity towards Dopamine receptor D2 from cloned Human membranes; in short: as §1
[17] = biological target: T4, 5-hydroxytryptamine receptor 2A; test: The compound was tested for CNS binding affinity towards 5-hydroxytryptamine 2A receptor from cloned Human membranes.; in short: as §1

SMILES	Ki [1]	Ki [2]	Ki (D(2) dopamine receptor [3])	Ki (D(4) dopamine receptor [12])	further results
CNC(=O)c1ccc2c(c1)CCO[C@H]2CCN1CCN(c2ccc(OC)cc2)CC1	1090 nM	5780 nM	241 nM		Hypothermic effect (Cavia porcellus [4]): -1.52 °C; Ki (D(4) dopamine receptor [5]): > 3700 nM; Hypothermic effect (Cavia porcellus [6]): -1.84 °C; Hypothermic effect (Cavia porcellus [7]): -0.8 °C; Hypothermic effect (Cavia porcellus [8]): -0.54 °C; Ki [9]: 168 nM; Hypothermic effect (Cavia porcellus [10]): -2.34 °C; Hypothermic effect (Cavia porcellus [11]): -1.38 °C
CNS(=O)(=O)Cc1ccc2[nH]cc(CCN(C)C)c2c1			> 218 nM	Not Active	Hypothermic effect (Cavia porcellus [13]): -0.14
COc1ccc(N2CCN(CCC3OCCc4ccccc43)CC2)cc1 (configuration not stated)	899 nM	7240 nM	1430 nM		Ki (D(4) dopamine receptor [5]): 2.4 nM; Ki [9]: 76 nM

Further lines, with some results ahead:

Ki [1]	Ki [2]	Ki (D(2) dopamine receptor [3])	Ki (D(4) dopamine receptor [12])	SMILES	further results
> 3360 nM	26000 nM	386 nM		COc1ccc(N2CCN(CC[C@H]3OCCc4cc(C(N)=O)ccc43)CC2)cc1	
	5860 nM			COc1ccc(N2CCN(CCC3OCCc4cc(C(N)=O)ccc43)CC2)cc1 (configuration not stated)	Ki [14]: 2460 nM; Ki (D(4) dopamine receptor [15]): 1050 nM; Ki (D(2) dopamine receptor [16]): 348 nM
> 3360 nM	150000 nM	158 nM	Not Active	CNC(=O)c1ccc2c(c1)CCO[C@@H]2CCN1CCN(c2ccc(OC)cc2)CC1	Ki [17]: 586 nM
967 nM	3020 nM	325 nM	Not Active	COc1ccc(N2CCN(CC[C@@H]3OCCc4cc(C(N)=O)ccc43)CC2)cc1	Hypothermic effect (Cavia porcellus [6]): -1.42 °C; Hypothermic effect (Cavia porcellus [10]): -1.14 °C
